Data published in ChEMBL document CHEMBL1149154, “Comparative molecular field analysis and comparative molecular similarity indices analysis of thalidomide analogues as angiogenesis inhibitors” (2004).

organism: Rattus norvegicus; assay: Inhibition of microvessel outgrowth in the rat aortic ring assay; assay type: functional, Aorta; parameters: concentration or dose not given beside the values
Method in brief: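 Aortic 1 mm cross-sections from 6–8-week-old male Sprague–Dawley rats, periadventitial fat removed, embedded between Matrigel layers (37 °C, 5% CO2). Cultured 24 h in EGM-II, then switched to EBM-II with 2% FBS, amphotericin B and gentamicin. Compounds in DMSO added to medium daily for 4 days (vehicle 0.5% DMSO; carboxyamidotriazole positive control). Microvessel growth photographed on day 5.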

Row | Compound | Inhibition [%]
1 | O=C1c2ccccc2C(=O)N1c1cnc(O)nc1O | 5.75
2 | O=C1CC(N2C(=O)c3ccccc3C2=O)C(=O)N1 (centres undefined) | 9.75
3 | O=C1c2c(F)c(F)c(F)c(F)c2C(=O)N1c1ccc(F)cc1F | 39.75
4 | [N-]=[N+]=NCN1C(=O)CCC(N2C(=O)c3ccccc3C2=O)C1=O (centres undefined) | 24.67
5 | CC(C)C(N)C(=O)OCN1C(=O)CCC(N2C(=O)c3ccccc3C2=O)C1=O.Cl (centres undefined) | 88
6 | O=C1CCC(N2Cc3ccccc3C2=O)C(=O)N1 (centres undefined) | 11.25
7 | CCC1(N2C(=O)c3c(F)c(F)c(F)c(F)c3C2=O)C(=O)NC(=O)N(c2ccccc2)C1=O (centres undefined) | 75.75
8 | O=C1c2c(F)c(F)c(F)c(F)c2C(=O)N1c1cnc(O)nc1O | 15.25
9 | O=C1c2cccc([N+](=O)[O-])c2C(=O)N1c1cn(-c2ccccc2)c(=O)[nH]c1=O | -23.33
10 | NC(=O)c1ccc[n+](CN2C(=O)CCC(N3C(=O)c4ccccc4C3=O)C2=O)c1.[Cl-] (centres undefined) | 29.67
11 | Cl.NCC(=O)OCN1C(=O)CCC(N2C(=O)c3ccccc3C2=O)C1=O (centres undefined) | 71.33
12 | O=C1CCC(N2C(=O)c3ccc(O)c(O)c3C2=O)C(=O)N1 (centres undefined) | 10.25
13 | NC(Cc1ccccc1)C(=O)OCN1C(=O)CCC(N2C(=O)c3ccccc3C2=O)C1=O (centres undefined) | 4
14 | O=C1CCC(N2C(=O)c3cc(O)c(O)cc3C2=O)C(=O)N1 (centres undefined) | 38.75
15 | CCOCN1C(=O)CCC(N2C(=O)c3ccccc3C2=O)C1=O (centres undefined) | 32
16 | Cc1ccc(C)c2c1C(=O)N(c1ccc(F)cc1F)C2=O | 18
17 | NC(=O)C(CCC(=O)O)N1C(=O)c2ccccc2C1=O (centres undefined) | 15.25
18 | O=C1c2ccccc2C(=O)N1c1ccc(F)cc1F | -4.75
19 | O=C(O)CN1C(=O)CCC(N2C(=O)c3ccccc3C2=O)C1=O (centres undefined) | 39.75
20 | O=C1NC(=O)C(N2C(=O)c3ccccc3C2=O)CC1O (centres undefined) | 3.75

Row | Compound | Inhibition [%]
21 | CC(C)(C)OC(=O)C(C(=O)NC(C(=O)O)C(=O)O)N1C(=O)c2ccccc2C1=O (centres undefined) | 13.25
22 | COc1cc2c(cc1OC)C(=O)N(C1CCC(=O)NC1=O)C2=O (centres undefined) | 23.25
23 | CC(C)(C)OC(=O)NCC(=O)OCN1C(=O)CCC(N2C(=O)c3ccccc3C2=O)C1=O (centres undefined) | 40.25
24 | CCC1(N2C(=O)c3ccccc3C2=O)C(=O)NC(=O)N(c2ccccc2)C1=O (centres undefined) | -0.5
25 | O=C(O)CCC(NC(C(=O)O)N1C(=O)c2ccccc2C1=O)C(=O)O (centres undefined) | 25.75
26 | O=C(O)CCC(C(=O)O)N1C(=O)c2ccccc2C1=O (centres undefined) | 10.75
27 | CC(C(=O)OCN1C(=O)CCC(N2C(=O)c3ccccc3C2=O)C1=O)N(C)C(=O)OC(C)(C)C (centres undefined) | 56.5
28 | O=C1CCC(N2C(=O)c3ccccc3C2=O)C(=O)N1CO (centres undefined) | 21
29 | CC(C)CCCC(C)C1CCC2C3CC=C4CC(OC(=O)N5C(=O)CCC(N6C(=O)c7ccccc7C6=O)C5=O)CCC4(C)C3CCC12C (centres undefined) | 50
30 | O=C(O)C(C(=O)O)N1C(=O)c2ccccc2C1=O | -2
31 | CCC1(N2C(=O)c3cccc([N+](=O)[O-])c3C2=O)C(=O)NC(=O)N(c2ccccc2)C1=O (centres undefined) | 1.75
32 | O=C1CCC(NC(=O)C(C(=O)O)N2C(=O)c3ccccc3C2=O)C(=O)N1 (centres undefined) | 11.67
33 | O=C1CCC(N2C(=O)c3ccccc3C2=O)C(=O)O1 (centres undefined) | 42
34 | CC(C)(C)OC(=O)NC(Cc1ccccc1)C(=O)OCN1C(=O)CCC(N2C(=O)c3ccccc3C2=O)C1=O (centres undefined) | 33.75
35 | CC(C)CCCC(C)C1CCC2C3CC=C4CC(OC(=O)CN5C(=O)CCC(N6C(=O)c7ccccc7C6=O)C5=O)CCC4(C)C3CCC12C (centres undefined) | 25.25
36 | COCN1C(=O)CCC(N2C(=O)c3ccccc3C2=O)C1=O (centres undefined) | 13
37 | NC(=O)CCC(C(=O)O)N1C(=O)c2ccccc2C1=O (centres undefined) [2-PHTHALIMIDOGLUTARAMIC ACID] | 1.75
38 | Nc1cccc2c1C(=O)N(C1CCC(=O)NC1=O)C2=O (centres undefined) [POMALIDOMIDE] | 5.5
39 | O=C1NCCCC1N1C(=O)c2ccccc2S1(=O)=O (centres undefined) [SUPIDIMIDE] | 4.5
